Assay outcomes as filed in PubChem.
BAP1 block: human BAP1 deubiquitinase inhibition; AID 436; recombinant BAP1, Ub-AMC hydrolysis fluorescence kinetic; active compounds read low; Q92560; calls only at 20 µM; hit rate 0.48% among 72,000;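 active means activity remaining at or below 50% of control, provided the compound also passes the data quality filters; inactive means the rest, including low values that fail the filters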;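 further: 100% = DMSO wells rate and 0% = substrate alone blank rate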
Hsp90 inh: displaces geldanamycin probe from tumor Hsp90 | NCI-N417 lysate Hsp90, Cy3B-geldanamycin FP displacement | inhibition, % at 30 µM | hit rate 0.35% among 64,000 | AID 429;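 active means inhibition above 50%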;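 further: 0% = tracer plus lysate wells and 100% = tracer alone without lysate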
M1 ag: activates the M1 muscarinic receptor; CHO-M1 cells, Fluo-4 calcium fluorescence, agonist mode; active compounds read high; B-score at 10 µM; hit rate 3% among 64,000;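 active means fluorescence rise, raw or as B-score row- and column-corrected plate score, outside the 99.7% band of its plate's samples, either direction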
M1 antagonist: blocks the rat M1 muscarinic receptor response to acetylcholine; P08482; CHO-M1 cells, Fluo-4 calcium, ACh EC80 antagonist mode; active compounds read low; B-score at 10 µM; hit rate 3.4% among 64,000;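 active means calcium fluorescence response, raw or row-and-column corrected B-score, differing from the plate sample mean either way at a set confidence level, mostly lower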
Target sequence (P08482 whole entry, looked up): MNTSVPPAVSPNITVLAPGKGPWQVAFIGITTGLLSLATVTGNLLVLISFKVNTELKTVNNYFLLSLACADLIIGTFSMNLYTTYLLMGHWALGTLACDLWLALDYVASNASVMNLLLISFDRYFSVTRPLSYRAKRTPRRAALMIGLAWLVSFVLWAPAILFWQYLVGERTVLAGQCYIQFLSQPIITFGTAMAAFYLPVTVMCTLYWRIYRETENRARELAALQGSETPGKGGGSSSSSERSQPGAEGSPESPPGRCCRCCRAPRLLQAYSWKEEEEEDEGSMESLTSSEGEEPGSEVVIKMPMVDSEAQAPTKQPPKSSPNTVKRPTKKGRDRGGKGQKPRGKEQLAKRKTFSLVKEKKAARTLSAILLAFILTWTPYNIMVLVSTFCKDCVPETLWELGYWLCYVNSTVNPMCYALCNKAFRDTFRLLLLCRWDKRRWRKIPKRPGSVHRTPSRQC
E coli WT exp: growth inhibitors of E. coli BW25113 wild type. OD600 absorbance. growth inhibition, % at 100 µM. hit rate 0.15% among 98,000. AID 710;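 active means growth inhibition above about 50% at one test dose, limit read from the data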;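 further: growth measured after 20 h incubation at 37 °C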
tolC growth inh: growth inhibitors of E. coli BW25113 tolC mutant | AID 573 | hit rate 2.2% among 65,000 | OD615 | growth inhibition, % at 10 µM (by protocol);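 active means growth inhibition at or above a cutoff equal to the mean over every tested compound plus 3 SD, cut at about 60% in these data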;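 further: growth measured after 20 h incubation at 37 °C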
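Test system: tolC-deleted E. coli BW25113; medium: LB with kanamycin 50 µg/mL; compound: single-point testing at 10 µM; incubation: 20 h compound exposure of bacteria at 37 °C; signal: OD at 615 nm; evaluation: growth inhibition in percent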
An asterisk follows results filed as active; i = inactive; . = no result given; + = active, no number. Compounds with a hit are over-represented: about 5.1% of the library has one in this group of screens.

SMILES	BAP1 block	Hsp90 inh	M1 ag	M1 antagonist	E coli WT exp	tolC growth inh
Cc1ccc(OCC(=O)N2CCN(c3nnc(-c4ccc(C)cc4)c4ccccc34)CC2)cc1	.	.	.	.	-9	.
COc1cccc(-c2noc(-c3cccs3)n2)c1	i	0	-0.43	-0.14	-8	94*
COc1ccc(C(=O)Nc2nc(-c3ccc(C(C)(C)C)cc3)cs2)c(OC)c1	i	.	.	.	.	.
Cn1c(SCC(=O)N2c3ccccc3Sc3ccc(Cl)cc32)nnc1-c1ccco1	i	3	-0.46	-0.43	-7	65*
Oc1ccc(Cl)cc1Cc1cc(Cl)ccc1O	.	.	.	.	.	100*
C=CCOC(=O)C(C#N)c1nc2ccccc2nc1N1CCN(c2ccccc2OCC)CC1 (stereo not given)	.	-4	-0.65	-0.011	.	9
CCN1/C(=C/c2ccc3ccccc3[n+]2CC)C=Cc2ccccc21	.	.	.	.	57*	.
COCCNC(=O)COc1cc(=O)n(C)c2ccccc12	i	-5	0.19	-0.72	-4	-2
COc1ccc(C2=NO[C@@H]3C(=O)N(c4ccc5c(c4)OCCO5)C(=O)[C@H]23)cc1OC	i	68*	-0.17	0.07	1	-10
Cc1ccc(S(=O)(=O)c2c(N)n(Cc3ccco3)c3nc4ccccc4nc23)cc1C	.	.	.	.	-8	.
O=C(Nc1ccc(C(F)(F)F)cc1Cl)c1ccc(Cn2cc(Br)cn2)o1	i	-7	-0.25	-0.46	1	99*
CCOC(=O)C(C)OC(=O)c1cc([N+](=O)[O-])ccc1Cl (stereo not given)	i	.	.	.	.	.
O=C(c1ccco1)N1CCN(C(=O)c2ccc(COc3ccc4c(c3)CCC4)o2)CC1	.	.	.	.	-5	.
O=C(Nc1ccc(F)cc1)N1CCC(c2nc3c(nnn3Cc3cccc(Cl)c3)c(=O)[nH]2)CC1	i	-2	-0.98	0.7	-1	100*
Cc1cc(-c2ccccc2)nc2cc(C(=O)NCCCn3ccnc3)nn12	i	-3	0.62	-0.89	6	-10
O=C(Nc1scc(-c2cccs2)c1C(=O)O)c1cccs1	i	-2	1.3	-0.62	-3	75*
Cc1ccc(C2C3CN(C(C)C)CC=C3C(C#N)=C(N)C2(C#N)C#N)cc1 (stereo not given)	i	11	55*	2.2*	14	15
COc1ccc(-c2csc(NCc3ccco3)n2)cc1C	i	-8	-0.038	0.18	-1	65*
CCc1nc2ccccc2c(=O)n1NC(=O)c1c(O)c2cccc3c2n(c1=O)CCC3	i	-3	0.23	1.1	0	64*
CC(C)N(C(=O)C1CC(=O)OC12CCCCC2)C(C)C (stereo not given)	.	.	0.064	0.02	3	-7
COC(=O)c1ccc(OC)c(CSc2nnc(COc3ccccc3)o2)c1	i	-3	0.68	-0.41	1	62*
CCOC(=O)c1ccc2nc(NC(=O)c3ccc([N+](=O)[O-])cc3)sc2c1	i	.	.	.	.	.
COC(=O)c1sc2ccccc2c1NC(=O)c1ccc(C)cc1	i	.	.	.	.	.
COc1ccc(NC(=O)c2ccco2)cc1NC(=O)c1ccc(Br)o1	i	-3	8.9*	-0.062	-12	-18
Cc1cccc(NC(=O)c2cc(S(=O)(=O)Nc3ccc(C(=O)O)cc3)ccc2Cl)c1	i	.	.	.	.	.
SMILES	BAP1 block	Hsp90 inh	M1 ag	M1 antagonist	E coli WT exp	tolC growth inh
O=C(CCNS(=O)(=O)c1cccc2nsnc12)NCCc1ccccc1	.	.	3.2e-05	0.081	5	0
CCc1cc2c(=O)c(Oc3ccccc3)c(C)oc2cc1OC(C)C	i	.	.	.	.	.
CCCCOC(=O)CSc1nnc(-c2cc(OC)c(OC)c(OC)c2)o1	i	1	0.085	-0.019	4	17
CCOC(=O)c1cc(-c2cccnc2)no1	i	.	.	.	.	.
Cc1cc(Cl)c(OCCCNCc2ccccc2)c(Br)c1	.	.	.	.	57*	.
N=c1n(CCN2CCCCC2)c2ccccc2n1CC(O)c1ccc(Cl)c(Cl)c1 (stereo not given)	.	.	.	.	98*	.
O=C(NCCCn1ccnc1)c1noc2c1CCc1ccccc1-2	i	63*	-0.079	0.22	3	6
Cc1ccc(S(=O)(=O)N(C)Cc2ccc(-c3nnc4n3CCC4)cc2)cc1	i	0	0.57	2.6*	-3	9
O=C(Nc1ccc(N2CCN(C(=O)c3ccc(Cl)cc3)CC2)cc1)c1cc2ccccc2o1	.	.	.	.	-7	.
Cc1ccc(S(=O)(=O)N(Cc2ccccc2)Cc2ccco2)cc1	i	-5	-0.29	-0.0018	15	64*
O=S(=O)(c1cccc(-c2nnco2)c1)N1CCCC1	i	91*	-0.14	0.11	-5	-7
CCOC(=O)c1ccc(Oc2nc(NC(C)(C)C)nc(N(C)C)n2)cc1	i	0	0.74	-0.3	-12	66*
CCOC(=O)C1CCCN(c2nc3ccccc3nc2C(C#N)C(=O)OC(C)C)C1 (stereo not given)	i	-2	2.2	-0.12	.	8
O=C(CCNC(=O)c1ccc(Br)o1)NCc1ccccc1Cl	i	1	0.13	-0.84	16	9
CCOC(=O)c1c(NC(=O)CSc2nc3cccnc3n2C)sc(C(C)=O)c1C	i	1	0.53	-0.21	-1	18
CC(C)CN(CC(C)C)S(=O)(=O)c1ccc(C(=O)Nc2nc3c(s2)CCc2ccccc2-3)cc1	i	.	.	.	.	.
O=C(COn1nnc2ccc(C(F)(F)F)cc21)Nc1nnc(-c2ccccc2)o1	i	1	0.036	-0.34	-5	100*
CC(C)(C)NC(=O)C(c1ccco1)N(C(=O)Cn1nnc(-c2ccc(F)cc2)n1)c1cccc(F)c1 (stereo not given)	i	-3	0.68	-0.18	2	67*
CCN(CCCNC(=O)CCc1nc(-c2ccc(C)cc2)no1)c1cccc(C)c1	i	4	-0.018	-0.55	-16	91*
Clc1ccc(OCCCNCc2ccccc2)c(Br)c1	.	.	.	.	68*	.
CCN(CC)c1ccc2cc(-c3nnc(-c4ccncc4)o3)c(=O)oc2c1	i	33	401*	-15*	-7	7
COc1ccc(NC(=O)c2cc(-c3cc(C)cc(C)c3O)n[nH]2)cc1Cl	i	2	-0.67	0.38	-1	96*
Oc1ccc(C2CNCc3sccc32)cc1O (stereo not given)	i	58*	.	.	.	.
O=C(CSc1ncnc2c1oc1ccccc12)N1CCCc2ccccc21	i	-12	1.8	-2.3	-30	63*
Cc1ccc(OCC(=O)Nc2ccc(N3CCOCC3)c(Cl)c2)cc1	i	.	.	.	.	.
C=CCOC(=O)C1=C(C)OC(N)=C(C#N)C1c1ccc2c(c1)OCO2 (stereo not given)	i	-1	-0.071	0.44	-9	7
COc1c(N2CCN(C(=S)Nc3ccccc3)C(C)C2)c(F)cc2c(=O)c(C(=O)O)cn(C3CC3)c12 (stereo not given)	.	.	.	.	99*	.
COc1ccc(C2CC(=O)C(C=NCCN3CCNCC3)=C(O)C2)cc1OC (stereo not given)	i	-2	-1.8	-1	-19	-4
O=C(COC(=O)c1ccccc1Nc1ccccc1)c1ccc(Br)cc1	i	.	.	.	.	.
